Source: PubChem BioAssay (several laboratories)
Only some compounds are listed: those with a hit (about 3.7% of all), similar ones and a draw of the others.
NPY Y1 blocker = NPY-Y1 receptor antagonists, primary screen, cell-based; inhibition, % at 3.6 µM; actives 1% (n = 200,000); Neuropeptide Y receptor type 1 (Homo sapiens), P25929; AID 1040, 2008; HEK293-CNG Y1 cells, membrane potential fluorescence; NPY at EC95, then isoproterenol;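 active = inhibition above the campaign mean inhibition of all tested compounds plus 3 SD, cut at about 20% in these data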
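Material: HEK293 cells with Y1 receptor plus CNG channel; times: compound incubation 1 h at room temperature, readout 45 min post-stimulation; signal: fluorescence, membrane potential probe; read-out basis: fluorescence ratio normalized to % inhibition between controls; benchmarks: full-block control isoproterenol-only wells, zero-block control NPY plus isoproterenol wells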
KCC2 mod = KCC2 cotransporter modulators, thallium flux, primary screen, cell-based, HEK293 KCC2, FluoZin-2 fluorescence, MLSMR | B-score of Tl+ flux slope (higher = more flux/activation; lower = inhibition) at 10 µM | KCC2 cells, thallium flux FluoZin-2 fluorescence | actives 2.2% (n = 190,000) | Solute carrier family 12 member 5 (Homo sapiens), Q9H2X9;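 active = thallium flux slope and its plate-corrected score both differing from the plate sample mean at a set confidence after two filtering rounds, in either direction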;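 also: slope of fluorescence scaled to starting intensity during 10 to 20 s after thallium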
NPY-Y2 antag = NPY-Y2 receptor antagonists, primary screen, cell-based | Neuropeptide Y receptor type 2 (Homo sapiens), P49146 | NPY-Y2 expressing cells, antagonist mode | inhibition, % at 2.7 µM | actives 0.99% (n = 140,000); in the data active = inhibition above about 17%
Furin inh = human furin inhibitors, primary screen, biochemical, fluorescence intensity; inhibition, % at 20 µM or 30 µM; actives 0.061% (n = 220,000); purified furin, fluorogenic substrate cleavage; in the data active = inhibition above about 25%
Target sequence (P09958 108-714 limits assumed): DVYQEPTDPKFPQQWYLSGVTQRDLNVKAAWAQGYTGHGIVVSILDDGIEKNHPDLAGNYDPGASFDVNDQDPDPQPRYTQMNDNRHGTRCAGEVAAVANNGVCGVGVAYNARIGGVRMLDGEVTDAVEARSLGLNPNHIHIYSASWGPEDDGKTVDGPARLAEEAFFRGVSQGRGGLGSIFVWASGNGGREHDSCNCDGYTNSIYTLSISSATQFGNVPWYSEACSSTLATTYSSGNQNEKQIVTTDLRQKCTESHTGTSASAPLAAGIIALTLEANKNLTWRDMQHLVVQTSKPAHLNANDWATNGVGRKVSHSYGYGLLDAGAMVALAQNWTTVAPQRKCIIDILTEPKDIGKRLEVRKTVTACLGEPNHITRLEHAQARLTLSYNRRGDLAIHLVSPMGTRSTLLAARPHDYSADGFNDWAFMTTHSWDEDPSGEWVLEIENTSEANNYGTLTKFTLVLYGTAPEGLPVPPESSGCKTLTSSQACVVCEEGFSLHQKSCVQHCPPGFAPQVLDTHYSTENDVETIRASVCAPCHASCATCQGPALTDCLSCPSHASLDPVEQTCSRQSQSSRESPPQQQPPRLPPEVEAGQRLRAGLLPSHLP
NPY1 pot ag = NPY-Y1 receptor potentiators or agonists, primary screen, cell-based. Neuropeptide Y receptor type 1 (Homo sapiens), P25929. NPY-Y1 expressing cells, potentiator/agonist activation. activation, % at 3.6 µM. actives 0.37% (n = 220,000); in the data active = activation above about 33%, passing the limit was not always enough;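 also: cells stimulated with NPY at EC10 then isoproterenol at EC100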
NPY-Y2 PAM-ag = NPY-Y2 potentiators or agonists, primary screen, cell-based; Neuropeptide Y receptor type 2 (Homo sapiens), P49146; cells expressing NPY-Y2, potentiator/agonist read-out; activation, % at 3.6 µM; actives 0.45% (n = 220,000); AID 1359, 2008; in the data active = activation above about 27%;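 also: cells stimulated with NPY near EC25 plus isoproterenol at EC100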
KCC2 secondary = KCC2 modulators in sodium-free buffer, confirmation, cell-based, HEK293 KCC2, thallium flux, secondary assay; shares compounds with KCC2 mod; normalised thallium flux (F/F0 slope) at 10 µM; FluoZin2 fluorescence; active compounds read high; AID 1713, 2009; actives 15% (n = 3,700);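 active = thallium flux slope above the same plate's solvent-only control mean plus 3 SD; inconclusive = the two replicate wells disagree; inactive = no significant difference from solvent-only control wells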
KCC2 bumet counter = thallium flux persisting under bumetanide in KCC2 cells, confirmation, counter-screen for KCC2 modulator project, cell-based, HEK293 KCC2, FluoZin2, secondary assay 3 | shares compounds with KCC2 mod | HEK293-KCC2 + bumetanide/ouabain; active compounds read high | normalized thallium flux at 10 µM | actives 49% (n = 3,700) | AID 1714, 2009;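 active = thallium entry rate above the same plate's blocked-transporter control wells by more than 3 SD; inconclusive = the two repeat wells disagree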;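 also: raw slope of fluorescence over initial fluorescence between 10 and 20 s after thallium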
KCC2 sec2 = KCC2 modulators without ouabain present, confirmation, cell-based, HEK293 KCC2, thallium flux, FluoZin2, secondary assay 2 | actives 23% (n = 3,700) | normalized thallium flux at 10 µM | shares compounds with KCC2 mod | thallium flux FluoZin2 fluorescence; actives lie on both sides; F/F0 rise rate, 10–20 s post-thallium;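 active = thallium flux slope more than 3 SD above or below the plate's solvent-only control mean, mostly below; inconclusive = the two repeat wells disagreed; inactive = no significant shift from solvent-only controls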
HEK counter1 = thallium flux modulation in parental HEK cells, confirmation, counter-screen for KCC2 modulator project, cell-based, counterscreen 1; shares compounds with KCC2 mod; HEK293 parental cells, thallium flux FluoZin2, ouabain; baseline-ratio fluorescence slope, 10–20 s after thallium; thallium flux rate (normalised fluorescence) at 10 µM; actives 46% (n = 3,700);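 active = thallium flux rate significantly above the same plate's solvent-only control wells, beyond their mean plus 3 SD; inconclusive = the two replicate wells gave conflicting results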
KCC2 ouabain = KCC2 inhibitors and activators, ouabain retest, confirmation, HEK-KCC2 cells; shares compounds with KCC2 mod; HEK293-KCC2, thallium flux FluoZin2 fluorescence; bidirectional: low = inhibitor, high = activator; raw Tl+ flux slope (below DMSO = inhibition, above = activation) at 10 µM; actives 48% (n = 3,700);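 active = thallium flux slope beyond 3 SD from same-plate DMSO control mean in most replicates, usually higher, sometimes lower; inconclusive = repeat tests gave conflicting results; inactive = no significant difference from controls in most replicates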;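 also: slope of initial-normalized fluorescence between seconds 10 and 20 after thallium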
HEK counter2 = native HEK Tl+ uptake effects, second counter-screen – HEK cells, counterscreen 2, counter-screen for KCC2 modulator project, confirmation; shares compounds with KCC2 mod; HEK293 parental, thallium flux FluoZin-2 fluorescence slope; thallium flux slope at 10 µM; actives 33% (n = 3,700); AID 1718, 2009;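 active = thallium flux slope above the same plate's solvent-control mean plus 3 SD in both duplicate wells; inconclusive = duplicate wells that disagreed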;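 also: run without ouabain in cells lacking the KCC2 cotransporter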
A number is an active result; . = inactive; ? = inconclusive; / = not tested or not shown.

SMILES	NPY Y1 blocker	KCC2 mod	NPY-Y2 antag	Furin inh	NPY1 pot ag	NPY-Y2 PAM-ag	KCC2 secondary	KCC2 bumet counter	KCC2 sec2	HEK counter1	KCC2 ouabain	HEK counter2
CCOc1ccc2nc(SCC(=O)Nc3cc4c(cc3C(C)=O)OCO4)[nH]c2c1	.	.	.	.	.	.	/	/	/	/	/	/
Cc1nn(C)cc1-c1n[nH]c(=S)n1-c1ccc(F)cc1	.	.	.	.	.	.	/	/	/	/	/	/
N#Cc1c(SCC(N)=O)nc2c(c1-c1ccc(OCc3ccccc3)cc1)CCCC2	.	.	.	.	.	.	/	/	/	/	/	/
CC1CCCCC12NC(=S)N(c1ccccc1)N2 (stereo unspecified)	/	8.1	/	.	.	.	?	0.022	.	0.016	.	0.012
CCOC(=O)c1ccc(NC(=O)c2nn(CC)cc2Br)cc1	.	.	.	.	.	.	/	/	/	/	/	/
Cc1ccc(-n2c(SCC(=O)Nc3cccc(S(N)(=O)=O)c3)nc3ccccc32)cc1	.	.	.	.	.	.	/	/	/	/	/	/
S=C(Nc1ccccn1)Nc1ccccc1Cl	.	5	/	.	.	.	.	0.014	.	0.0082	?	.
CC1COC(Cn2c3ccccc3c3ccccc32)O1 (stereo unspecified)	/	.	/	.	.	.	/	/	/	/	/	/
NC(=O)NOCc1ccccc1F	.	.	/	.	.	.	/	/	/	/	/	/
Clc1c(Cl)c(Cl)c2n[nH]nc2c1Cl	/	-6.7	/	.	.	.	?	.	?	0.0034	0.013	0.0074
O=C(CSc1nnc(-c2ccco2)n1Cc1ccccc1)c1ccccc1	.	-8.2	.	.	.	.	.	.	?	?	0.015	.
COc1cc(N2C(=O)C=CC2=O)c(OC)cc1Cl	/	.	/	.	.	.	/	/	/	/	/	/
CCOc1ccc(NC2c3ccccc3C(=O)N2Cc2ccco2)cc1 (stereo unspecified)	.	-4.2	.	.	.	.	.	.	.	0.00505	0.0156	.
Cn1c(SCC(=O)c2ccc(-c3ccccc3)cc2)nnc1-c1ccco1	.	.	.	.	.	.	/	/	/	/	/	/
CNC(=S)N(Cc1cc2cc(OC)c(OC)cc2[nH]c1=O)C1CCCC1	.	-4.2	/	.	.	.	.	.	.	?	.	.
O=C(Oc1cc(-c2ccccc2)no1)c1ccc(Cl)cc1	.	-5.5	.	.	.	.	.	.	.	.	.	.
CCCCC(=O)NS(=O)(=O)c1ccc(N=NN(CC)CC)cc1	.	.	/	.	.	.	/	/	/	/	/	/
CN(c1ccccc1)S(=O)(=O)c1ccc(Cl)c(C(=O)Nc2ccc(N3CCOCC3)cc2)c1	.	-2.7	/	.	.	.	.	.	.	.	.	.
O=C(NNC(=O)c1oc2ccccc2c1-n1cccc1)c1ccco1	.	/	/	.	.	.	.	0.024	0.04	0.019	0.03	0.019
CCOC(=O)Cn1ncn(-c2ccc(OC(F)(F)F)cc2)c1=O	.	.	/	.	.	.	/	/	/	/	/	/
Nc1cc(=O)nc(SCC(=O)Nc2ccccc2)n1-c1ccccc1	.	.	.	.	.	.	/	/	/	/	/	/
COc1cc(/C=C(/C#N)C(=O)Nc2ccccc2)ccc1OCc1ccc(C(=O)O)cc1	.	.	/	.	.	.	/	/	/	/	/	/
COc1ccc(-n2c(=S)[nH]c3sc(-c4ccccc4)cc3c2=O)c(OC)c1	/	9.5	/	.	.	.	0.014	0.027	0.025	0.02	?	.
COCc1cc(C)nc(OCC(=O)N/N=C/c2ccc(-c3cc([N+](=O)[O-])ccc3Cl)o2)c1C#N	.	6.8	/	.	.	.	.	0.015	.	0.024	0.027	0.021
O=C(O)c1ccccc1-n1c(-c2ccccc2)cc2c1CCCC2=O	.	.	/	.	.	.	/	/	/	/	/	/
SMILES	NPY Y1 blocker	KCC2 mod	NPY-Y2 antag	Furin inh	NPY1 pot ag	NPY-Y2 PAM-ag	KCC2 secondary	KCC2 bumet counter	KCC2 sec2	HEK counter1	KCC2 ouabain	HEK counter2
NC(=O)C1CCN(C(=S)NCCc2ccccc2)CC1	.	4.6	/	.	.	.	.	.	.	.	.	.
COc1ccc(-c2cc(C(=O)N3CCCc4ccccc43)no2)cc1OC	.	.	.	.	.	.	/	/	/	/	/	/
COc1ccccc1NC(=O)c1ccc(COc2ccccc2OC)o1	.	-3.74	.	.	.	.	.	?	?	.	?	.
O=C(CCS(=O)(=O)c1ccc(Br)cc1)Nc1ccc(Br)cc1F	.	.	.	.	.	.	/	/	/	/	/	/
COC(=O)c1ccc(C)c(NC(=O)C2COc3ccccc3O2)c1 (stereo unspecified)	.	.	.	.	.	.	/	/	/	/	/	/
O=C(COc1ncnc2ccccc12)NC1CCS(=O)(=O)C1 (stereo unspecified)	.	/	.	.	.	.	/	/	/	/	/	/
Cc1ccc(C(=O)NC(=S)Nc2c(C)ccc3nsnc23)cc1	.	8.7	.	.	.	.	.	0.057	.	0.023	0.045	0.013
Cc1ccccc1-n1nnnc1SCc1ncc(-c2ccccc2)o1	.	-3.4	.	.	.	.	.	.	?	?	.	.
